Assay results reported in ChEMBL document CHEMBL4689842, “EUbOPEN Chemogenomics Library wave 1” (2021).

System: Fibroblast
Assay: Multiplex assay against human fibroblast
Type: toxicity, cell-based
Summary of the method: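 Live cells carried four stains from seeding: Hoechst33342, BioTracker Green Microtubule Cytoskeleton Dye, MitoTracker Red and Annexin V Alexa Fluor 680. They were imaged on a CQ1 microscope at 37°C and 5% CO2 after compound addition. Using CellPathfinder machine-learning gating, cells were split into Hoechst high-intensity objects or normal cells, normal cells into healthy, pyknosed or fragmented nuclei, and pyknosed cells into mitotic or apoptotic; tubulin, mitochondrial-mass and membrane-permeability phenotypes are per cents of healthy-nucleus cells.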

[1] = 12 h, 1 µM, compound concentration 1 uM, replicate 1
[2] = 12 h, 1 µM, compound concentration 1 uM, replicate 2
[3] = 12 h, 10 µM, compound concentration 10 uM, replicate 1
[4] = 12 h, 10 µM, compound concentration 10 uM, replicate 2
[5] = 24 h, 1 µM, compound concentration 1 uM, replicate 1
[6] = 24 h, 1 µM, compound concentration 1 uM, replicate 2
[7] = 24 h, 10 µM, compound concentration 10 uM, replicate 1
[8] = 24 h, 10 µM, compound concentration 10 uM, replicate 2
[9] = 48 h, 1 µM, compound concentration 1 uM, replicate 1
[10] = 48 h, 1 µM, compound concentration 1 uM, replicate 2
[11] = 48 h, 10 µM, compound concentration 10 uM, replicate 1
[12] = 48 h, 10 µM, compound concentration 10 uM, replicate 2

O=C1NC(=O)C(c2cnc3ccccn23)=C1c1cn2c3c(cc(F)cc13)CN(C(=O)N1CCCCC1)CC2 [LY-2090314]
Population Apoptotic (%) [1]: 60%
Population Fragmented Nuclei (%) [1]: 16%
Population Healthy Nuclei (%) [1]: 32%
Population Hoechst High Intensity Objects (%) [1]: 11%
Population Membrane Permeable-Phenotype (%) [1]: 29%
Population Mitochondria Different-Phenotype (%) [1]: 22%
Population Mitotic Cells (%) [1]: 40%
Population Normal (%) [1]: 88%
Population Pyknosed Nuclei (%) [1]: 51%
Population Tubulin-Different-Phenotype (%) [1]: 89%
Total Cell Count [1]: 166
Population Apoptotic (%) [2]: 80%
Population Fragmented Nuclei (%) [2]: 3%
Population Healthy Nuclei (%) [2]: 87%
Population Hoechst High Intensity Objects (%) [2]: 12%
Population Membrane Permeable-Phenotype (%) [2]: 6%
Population Mitochondria Different-Phenotype (%) [2]: 16%
Population Mitotic Cells (%) [2]: 20%
Population Normal (%) [2]: 87%
Population Pyknosed Nuclei (%) [2]: 9%
Population Tubulin-Different-Phenotype (%) [2]: 22%
Total Cell Count [2]: 85
Population Apoptotic (%) [3]: 61%
Population Fragmented Nuclei (%) [3]: 23%
Population Healthy Nuclei (%) [3]: 31%
Population Hoechst High Intensity Objects (%) [3]: 6%
Population Membrane Permeable-Phenotype (%) [3]: 50%
Population Mitochondria Different-Phenotype (%) [3]: 26%
Population Mitotic Cells (%) [3]: 38%
Population Normal (%) [3]: 93%
Population Pyknosed Nuclei (%) [3]: 44%
Population Tubulin-Different-Phenotype (%) [3]: 86%
Total Cell Count [3]: 101
Population Apoptotic (%) [4]: 100%
Population Fragmented Nuclei (%) [4]: 9%
Population Healthy Nuclei (%) [4]: 74%
Population Hoechst High Intensity Objects (%) [4]: 10%
Population Membrane Permeable-Phenotype (%) [4]: 40%
Population Mitochondria Different-Phenotype (%) [4]: 96%
Population Mitotic Cells (%) [4]: 0%
Population Normal (%) [4]: 89%
Population Pyknosed Nuclei (%) [4]: 16%
Population Tubulin-Different-Phenotype (%) [4]: 96%
Total Cell Count [4]: 63
Population Apoptotic (%) [5]: 64%
Population Fragmented Nuclei (%) [5]: 25%
Population Healthy Nuclei (%) [5]: 36%
Population Hoechst High Intensity Objects (%) [5]: 7%
Population Membrane Permeable-Phenotype (%) [5]: 26%
Population Mitochondria Different-Phenotype (%) [5]: 17%
Population Mitotic Cells (%) [5]: 35%
Population Normal (%) [5]: 92%
Population Pyknosed Nuclei (%) [5]: 38%
Population Tubulin-Different-Phenotype (%) [5]: 86%
Total Cell Count [5]: 156
Population Apoptotic (%) [6]: 80%
Population Fragmented Nuclei (%) [6]: 4%
Population Healthy Nuclei (%) [6]: 87%
Population Hoechst High Intensity Objects (%) [6]: 13%
Population Membrane Permeable-Phenotype (%) [6]: 7%
Population Mitochondria Different-Phenotype (%) [6]: 22%
Population Mitotic Cells (%) [6]: 20%
Population Normal (%) [6]: 86%
Population Pyknosed Nuclei (%) [6]: 8%
Population Tubulin-Different-Phenotype (%) [6]: 18%
Total Cell Count [6]: 82
Population Apoptotic (%) [7]: 70%
Population Fragmented Nuclei (%) [7]: 24%
Population Healthy Nuclei (%) [7]: 34%
Population Hoechst High Intensity Objects (%) [7]: 11%
Population Membrane Permeable-Phenotype (%) [7]: 41%
Population Mitochondria Different-Phenotype (%) [7]: 58%
Population Mitotic Cells (%) [7]: 29%
Population Normal (%) [7]: 88%
Population Pyknosed Nuclei (%) [7]: 41%
Population Tubulin-Different-Phenotype (%) [7]: 87%
Total Cell Count [7]: 102
Population Apoptotic (%) [8]: 81%
Population Fragmented Nuclei (%) [8]: 11%
Population Healthy Nuclei (%) [8]: 64%
Population Hoechst High Intensity Objects (%) [8]: 4%
Population Membrane Permeable-Phenotype (%) [8]: 37%
Population Mitochondria Different-Phenotype (%) [8]: 96%
Population Mitotic Cells (%) [8]: 18%
Population Normal (%) [8]: 95%
Population Pyknosed Nuclei (%) [8]: 24%
Population Tubulin-Different-Phenotype (%) [8]: 96%
Total Cell Count [8]: 72
Population Apoptotic (%) [9]: 79%
Population Fragmented Nuclei (%) [9]: 36%
Population Healthy Nuclei (%) [9]: 22%
Population Hoechst High Intensity Objects (%) [9]: 6%
Population Membrane Permeable-Phenotype (%) [9]: 14%
Population Mitochondria Different-Phenotype (%) [9]: 25%
Population Mitotic Cells (%) [9]: 20%
Population Normal (%) [9]: 93%
Population Pyknosed Nuclei (%) [9]: 41%
Population Tubulin-Different-Phenotype (%) [9]: 85%
Total Cell Count [9]: 127
Population Apoptotic (%) [10]: 75%
Population Fragmented Nuclei (%) [10]: 55%
Population Healthy Nuclei (%) [10]: 29%
Population Hoechst High Intensity Objects (%) [10]: 8%
Population Membrane Permeable-Phenotype (%) [10]: 26%
Population Mitochondria Different-Phenotype (%) [10]: 26%
Population Mitotic Cells (%) [10]: 25%
Population Normal (%) [10]: 91%
Population Pyknosed Nuclei (%) [10]: 15%
Population Tubulin-Different-Phenotype (%) [10]: 69%
Total Cell Count [10]: 86
Population Apoptotic (%) [11]: 73%
Population Fragmented Nuclei (%) [11]: 28%
Population Healthy Nuclei (%) [11]: 25%
Population Hoechst High Intensity Objects (%) [11]: 15%
Population Membrane Permeable-Phenotype (%) [11]: 28%
Population Mitochondria Different-Phenotype (%) [11]: 57%
Population Mitotic Cells (%) [11]: 26%
Population Normal (%) [11]: 84%
Population Pyknosed Nuclei (%) [11]: 46%
Population Tubulin-Different-Phenotype (%) [11]: 71%
Total Cell Count [11]: 97
Population Apoptotic (%) [12]: 93%
Population Fragmented Nuclei (%) [12]: 10%
Population Healthy Nuclei (%) [12]: 61%
Population Hoechst High Intensity Objects (%) [12]: 16%
Population Membrane Permeable-Phenotype (%) [12]: 5%
Population Mitochondria Different-Phenotype (%) [12]: 85%
Population Mitotic Cells (%) [12]: 6%
Population Normal (%) [12]: 83%
Population Pyknosed Nuclei (%) [12]: 27%
Population Tubulin-Different-Phenotype (%) [12]: 85%
Total Cell Count [12]: 66
